The text below walks through data of ChEMBL document CHEMBL1138194, “Spatial conformation and topography of the tyrosine aromatic ring in substrate recognition by protein tyrosine kinases” (J Med Chem, 2006).

As usually defined, the Km is the substrate concentration at which the rate is half of its maximum.

Data set [1] concerns CC(C)[C@H](NC(=O)[C@H](CCC(=O)O)NC(=O)[C@H](CCC(=O)O)NC(=O)[C@H]1Cc2cc(O)ccc2CN1C(=O)[C@H](CCC(=O)O)NC(=O)[C@H](CC(=O)O)NC(=O)[C@H](CC(=O)O)NC(=O)[C@@H](N)CCC(=O)O)C(=O)O. The experiment in a line: (§1) Affinity towards tyrosine kinase Syk. Put shortly:
(§2)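 Syk purified from rat spleen (1 unit = 1 pmol phosphate/min to polyGlu4Tyr at 0.1 mg/mL). Kinetic assays at 30 °C in 50 mM Tris/HCl pH 7.5, 5 mM MnCl2, 20 µM [γ33P]ATP, 10 units enzyme, varied peptide substrate. Stopped with 1 N HCl, heated to hydrolyse ATP, Pi removed as phosphomolybdic complex; aqueous phosphopeptide counted by scintillation; Km derived.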

For data set [2], the system named is CC(C)[C@H](NC(=O)[C@H](CCC(=O)O)NC(=O)[C@H](CCC(=O)O)NC(=O)[C@H](NC(=O)[C@H](CCC(=O)O)NC(=O)[C@H](CC(=O)O)NC(=O)[C@H](CC(=O)O)NC(=O)[C@@H](N)CCC(=O)O)[C@@H](C)c1ccc(O)cc1)C(=O)O. Described as §1. In a few lines:
as §2

For data set [3], the system named is CC(C)[C@H](NC(=O)[C@H](CCC(=O)O)NC(=O)[C@H](CCC(=O)O)NC(=O)[C@@]1(NC(=O)[C@H](CCC(=O)O)NC(=O)[C@H](CC(=O)O)NC(=O)[C@H](CC(=O)O)NC(=O)[C@@H](N)CCC(=O)O)Cc2ccc(O)cc2C1)C(=O)O. The description is as §1. In a few lines: as §2
Data set [4] concerns CC(C)[C@H](NC(=O)[C@H](CCC(=O)O)NC(=O)[C@H](CCC(=O)O)NC(=O)[C@@H]1Cc2cc(O)ccc2CN1C(=O)[C@H](CCC(=O)O)NC(=O)[C@H](CC(=O)O)NC(=O)[C@H](CC(=O)O)NC(=O)[C@@H](N)CCC(=O)O)C(=O)O. The description is as §1. Put shortly:
as §2

Data set [5] deals with CC(C)[C@H](NC(=O)[C@H](CCC(=O)O)NC(=O)[C@H](CCC(=O)O)NC(=O)[C@]1(NC(=O)[C@H](CCC(=O)O)NC(=O)[C@H](CC(=O)O)NC(=O)[C@H](CC(=O)O)NC(=O)[C@@H](N)CCC(=O)O)Cc2ccc(O)cc2C1)C(=O)O. Described as §1. Put shortly:
as §2

Data set [6] deals with CC(C)[C@H](NC(=O)[C@H](CCC(=O)O)NC(=O)[C@H](CCC(=O)O)NC(=O)[C@H](Cc1ccc(O)cc1)NC(=O)[C@H](CCC(=O)O)NC(=O)[C@H](CC(=O)O)NC(=O)[C@H](CC(=O)O)NC(=O)[C@@H](N)CCC(=O)O)C(=O)O. The description is as §1. Put shortly:
as §2

Data set [7] relates to CC(C)[C@H](NC(=O)[C@H](CCC(=O)O)NC(=O)[C@H](CCC(=O)O)NC(=O)[C@](C)(Cc1ccc(O)cc1)NC(=O)[C@H](CCC(=O)O)NC(=O)[C@H](CC(=O)O)NC(=O)[C@H](CC(=O)O)NC(=O)[C@@H](N)CCC(=O)O)C(=O)O. The data set is described as §1. In a few lines: as §2
In data set [8] the test system is CC(C)[C@H](NC(=O)[C@H](CCC(=O)O)NC(=O)[C@H](CCC(=O)O)NC(=O)[C@H](Cc1cccc(O)c1)NC(=O)[C@H](CCC(=O)O)NC(=O)[C@H](CC(=O)O)NC(=O)[C@H](CC(=O)O)NC(=O)[C@@H](N)CCC(=O)O)C(=O)O. The description is as §1. Put shortly:
as §2

Data set [9] concerns CC(C)[C@H](NC(=O)[C@H](CCC(=O)O)NC(=O)[C@H](CCC(=O)O)NC(=O)[C@@]1(NC(=O)[C@H](CCC(=O)O)NC(=O)[C@H](CC(=O)O)NC(=O)[C@H](CC(=O)O)NC(=O)[C@@H](N)CCC(=O)O)CCc2cc(O)ccc2C1)C(=O)O. Described as §1. Put shortly: as §2
Data set [10] deals with CC(C)[C@H](NC(=O)[C@H](CCC(=O)O)NC(=O)[C@H](CCC(=O)O)NC(=O)[C@]1(NC(=O)[C@H](CCC(=O)O)NC(=O)[C@H](CC(=O)O)NC(=O)[C@H](CC(=O)O)NC(=O)[C@@H](N)CCC(=O)O)CCc2cc(O)ccc2C1)C(=O)O. The description is as §1. Put shortly: as §2
The subject of data set [11] is CC(C)[C@H](NC(=O)[C@H](CCC(=O)O)NC(=O)[C@H](CCC(=O)O)NC(=O)[C@@H](NC(=O)[C@H](CCC(=O)O)NC(=O)[C@H](CC(=O)O)NC(=O)[C@H](CC(=O)O)NC(=O)[C@@H](N)CCC(=O)O)[C@@H](C)c1ccc(O)cc1)C(=O)O. The data set is described as §1. In a few lines: as §2

For “Tyrosine-protein kinase SYK (Homo sapiens) (from UniProt P43405)”, the Michaelis constant (Km) was 136 µM in [1]; 63.2 µM in data set [2]; 146 µM in data set [3]; 124 µM in data set [4]; 17.3 µM in data set [5]; 3.6 µM in data set [6]. For the same substance, the Michaelis-Menten constant (Km) is 87.7 µM in data set [7]; 5.5 µM in data set [8]; 3.6 µM in data set [9]; 98 µM in data set [10]; 6.5 µM in [11].
